PDI turbidity = inhibitors of human protein disulfide isomerase. inhibition, % at 10 µM. AID 588391. hit rate 0.052% among 350,000. PDI insulin aggregation turbidity, A650, 90 min;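 active = mean inhibition across replicates of 30% or more, whatever share of single replicates reach that level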
Target sequence (P07237 whole entry, looked up): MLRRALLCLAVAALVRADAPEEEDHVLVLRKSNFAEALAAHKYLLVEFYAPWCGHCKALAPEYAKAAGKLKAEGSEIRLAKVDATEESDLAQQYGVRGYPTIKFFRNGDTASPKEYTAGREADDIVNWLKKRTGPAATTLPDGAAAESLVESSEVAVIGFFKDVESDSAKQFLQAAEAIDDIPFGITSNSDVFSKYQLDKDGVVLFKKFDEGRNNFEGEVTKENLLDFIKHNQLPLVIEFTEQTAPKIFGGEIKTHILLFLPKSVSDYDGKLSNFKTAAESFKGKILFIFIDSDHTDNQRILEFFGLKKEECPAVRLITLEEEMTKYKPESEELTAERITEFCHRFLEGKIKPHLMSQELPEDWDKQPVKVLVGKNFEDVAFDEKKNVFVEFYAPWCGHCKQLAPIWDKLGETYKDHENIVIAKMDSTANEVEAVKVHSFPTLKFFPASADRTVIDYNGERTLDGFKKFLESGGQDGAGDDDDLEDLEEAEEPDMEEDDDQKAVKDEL
SIRT5 block = sirtuin-5 (human) deacylase inhibition; inhibition, % at 15 µM; Q9NXA8; hit rate 1.1% among 330,000; Purified SirT5, succinyl-peptide AMC, trypsin-coupled fluorescence; in the data active = inhibition above about 15%
ERp5 block = ERp5 (human) disulfide isomerase inhibition; inhibition, % at 9.99 µM; hit rate 0.05% among 350,000; Q15084; ERp5 insulin aggregation, absorbance 650 nm, 90 min; AID 651711;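 active = mean replicate inhibition above about 25%, with every replicate also reaching it, limit read from the data, passing the limit was not always enough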
FN deposition inh = fibronectin deposition inhibition. hit rate 0.086% among 350,000. inhibition, % at 12.6 µM. AH1F fibroblasts, Alexa488-fibronectin deposition fluorescence, overnight;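 active = mean inhibition across replicates of 30% or more, regardless of how many single replicates reach that level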;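 also: positive control wells lacked labelled fibronectin entirely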
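Material – AH1F fibroblast monolayer, labelled fibronectin deposition · Reagent – labelled fibronectin 24 nM · Timing – 1 h adhesion, overnight exposure · Measured by – fluorescence at 485 nm excitation, 525 nm emission · Read-out – inhibition of fibronectin deposition signal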
AF4-AF9 inh = inhibitors of human MLL-AF4/AF9 interaction; hit rate 0.47% among 350,000; AlphaScreen, biotin-AF4 peptide binding to FLAG-AF9; P42568; inhibition, % at 10 µM;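 active = every replicate reaching a set inhibition limit, whatever the replicate mean, cut at about 25% in these data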;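 also: 0% = plate neutral control median and 100% = total signal loss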
* = called active by the depositor; · = no result shown; ! = a repeat was not active. A selection: hits, their analogues and other compounds. The true share with any hit is near 1.3%.

SMILES | PDI turbidity | SIRT5 block | ERp5 block | FN deposition inh | AF4-AF9 inh
CC(C)NC(=O)Nc1ccc2c(c1)CC(=O)N([C@@H](C)CO)C[C@@H](C)[C@@H](CN(C)C(=O)NC1CCCCC1)O2 | · | 18* | 0 | · | 1
COc1ccc(NC(=O)N(C)C[C@H]2Oc3c(NC(=O)c4nc5ccccc5s4)cccc3C(=O)N([C@@H](C)CO)C[C@H]2C)cc1 | 0 | 20*! | -3 | 7 | 5
Cc1c(Cl)cccc1NC(=O)Cc1cccs1 | -8 | 57* | 2 | -3 | -6
CC1CCCCC12NC(=O)N(CC(=O)Nc1ccc(N3CCOCC3)cc1)C2=O (stereo unspecified) | 9 | 16* | 3 | 0 | -2
Cc1cnc(CNC(=O)CC2C(=O)NCCN2Cc2ccccc2C(F)(F)F)cn1 (stereo unspecified) | 0 | 0 | -7 | 1 | -2
CCC(=O)Nc1nnc(-c2ccc(Cl)s2)o1 | 1 | 3 | 1 | -7 | -1
CCNS(=O)(=O)c1ccc(CCC(=O)N2CCN(C(=O)OCC)CC2)cc1 | -2 | 15* | -2 | -6 | 1
O=C(O)c1ccc(NS(=O)(=O)c2ccc3c(c2)C2C=CCC2C(c2ccccc2F)N3)cc1 (stereo unspecified) | 14 | 51* | 0 | 7 | 4
CC(=O)Nc1cc(-c2cccc(C(=O)NCCN(C)C)c2)cn2c(-c3cccc(C(F)(F)F)c3)cnc12 | 5 | · | -2 | 10 | 26*
C[C@@H]1CN([C@@H](C)CO)C(=O)Cc2cc(NS(=O)(=O)c3cccs3)ccc2O[C@H]1CN(C)C(=O)Nc1ccc(C(F)(F)F)cc1 | · | 7 | 47* | · | 0
Cc1ccc(C(=O)NNC(=O)c2cccc(Br)c2)cc1 | 5 | -2 | -2 | 0 | -7
COc1ccc(C(CNC(=O)C(CC(C)C)NS(=O)(=O)c2ccc(C)cc2)N2CCOCC2)cc1 (stereo unspecified) | 1 | 22* | 2 | 5 | 2
O=C(NCCCCCNC(=O)c1cccnc1)c1cccnc1 | 3 | · | · | 0 | ·
C[C@H](CO)N1C[C@H](C)[C@@H](CN(C)Cc2ccc(C(=O)O)cc2)Oc2cc(/C=C/c3ccccc3)ccc2S1(=O)=O | · | 104* | -6 | · | 4
Cc1ccc(Sc2ccc(CN3CCCCC3)cc2[N+](=O)[O-])cc1 | 9 | -1 | 1 | 7 | 29*
Cn1c(-c2cccc(Br)c2)cnc1NCc1ccccc1O | 14 | 1 | 1 | -1 | 26*
C[C@@H]1CCCCO[C@H](CN(C)S(=O)(=O)c2ccc(Cl)cc2)[C@H](C)CN([C@@H](C)CO)C(=O)c2cc(NS(=O)(=O)c3ccccc3)ccc2O1 | · | 16* | 14 | -3 | 0
COc1cc(CN2CCN(C(=O)c3ccc(-c4ccccc4)cc3)CC2)cc(OC)c1OC | -3 | -1 | 5 | · | 4
C[C@@H]1CN([C@@H](C)CO)C(=O)c2cc(NS(=O)(=O)c3ccccc3)ccc2O[C@@H](C)CCCCO[C@H]1CN(C)S(=O)(=O)c1ccc(Cl)cc1 | · | 16* | -9 | -13 | -7
CCCCCCCC/C=C\CCCCCCCC(=O)NCCc1ccc(O)c(O)c1 | 3 | 32* | 2 | 1 | 5
COc1ccc(-[n+]2c(C)cc(/C=C3\Sc4ccccc4N3C)cc2C)cc1 | 4 | 26* | -5 | -20 | 8
C/C=C/c1ccc2c(c1)O[C@H](CN(C)C(=O)c1ccc(F)cc1)[C@H](C)CN([C@@H](C)CO)S2(=O)=O | · | 0 | -5 | -6 | 1
O=C(O)c1ccc(N=N/C(=N\Nc2ccc(C(=O)O)cc2)c2ccccc2)cc1 | 12 | 5 | -2 | 6 | 2
CC(OC(=O)CCCSc1nc2ccccc2s1)C(=O)NC(N)=O (stereo unspecified) | 0 | -5 | -2 | 0 | 1
C[C@H](CO)N1C[C@H](C)[C@@H](CN(C)C(=O)CCCN(C)C)OCCCC[C@H](C)Oc2ccc(N(C)C)cc2C1=O | · | -5 | 3 | · | 0
SMILES | PDI turbidity | SIRT5 block | ERp5 block | FN deposition inh | AF4-AF9 inh
O=C(O)CC1=C(Nc2ccccc2)C(=O)N(c2ccccc2)C1c1ccc(Br)cc1 (stereo unspecified) | 9 | 17* | -2 | 1 | 2
C[C@H]1CN([C@@H](C)CO)S(=O)(=O)c2ccc(/C=C/c3ccccc3)cc2O[C@H]1CN(C)C(=O)C1CC1 | · | 15* | 1 | -6 | 11
O=C(NCC[C@@H]1CC[C@H](NS(=O)(=O)c2ccc(Cl)cc2)[C@@H](CO)O1)c1ccccc1F | · | 2 | -1 | · | -1
CN1CCN(C(=O)C[C@H]2CC[C@@H]3[C@H](COc4ccc(NC(=O)C5CCCC5)cc4C(=O)N3C)O2)CC1 | · | 3 | -1 | -2 | 1
COc1cccc(-c2ccc3c(c2)O[C@@H](CN(C)C(=O)c2ccccc2F)[C@H](C)CN([C@@H](C)CO)S3(=O)=O)c1 | · | 20* | -1 | · | -2
COCC(=O)N(C)C[C@H]1Oc2cc(C#CC(C)(C)O)ccc2S(=O)(=O)N([C@H](C)CO)C[C@@H]1C | · | -3 | 7 | · | 0
C[C@H](CO)N1C[C@H](C)[C@H](CN(C)Cc2ccc3c(c2)OCO3)Oc2ncc(/C=C/c3ccccc3)cc2C1=O | · | -2 | 1 | 5 | 3
O=C(Nc1cc(Cl)ccc1-n1cncn1)c1cncc(Br)c1 | 4 | 0 | 2 | 4 | 0
COc1ccc(S(=O)(=O)Nc2ccc3c(c2)C(=O)N([C@H](C)CO)C[C@H](C)[C@H](CN(C)Cc2ccc(C(=O)Nc4ccccc4N)cc2)OCCCC[C@@H](C)O3)cc1 | · | · | 6 | · | -2
CO[C@H]1CN(C)C(=O)c2ccc(NC(=O)C3CC3)cc2OC[C@@H](C)N(C(=O)c2ccccc2F)C[C@H]1C | · | 18* | -9 | -2 | -3
O=C(CN(c1ccc2c(c1)OCCO2)S(=O)(=O)c1ccccc1)N1CCN(Cc2ccccc2)CC1 | 14 | 1 | 5 | 2 | 0
Cc1ccc(C2=C(CC(=O)O)C(=O)CC2)cc1 | -2 | · | · | 5 | ·
COc1ccc(/C=C(\NC(=O)c2cccs2)C(=O)NC(C)(C)C)cc1OC | -1 | -4 | 3 | 7 | -1
CCCN1[C@@H]2c3ccc(-c4ccccc4)c(=O)n3C[C@@H]2[C@@H](CO)[C@@H]1C(=O)NCC(F)(F)F | · | 3 | -8 | · | -1
COc1ccc(C[C@H]2CN3C(=NC[C@@H]3Cc3ccc(O)cc3)N2CCNC(=O)c2ccc(C)c(Br)c2)cc1 | 12 | 0 | 2 | 6 | 29*
Cc1cccc(-c2ccc([C@@H]3[C@@H](CO)N4CCCCN(C(=O)c5cccnc5)C[C@@H]34)cc2)c1 | · | -2 | 0 | · | -5
Cc1ccccc1-c1nc(CS(=O)(=O)CC(=O)NCCCN2CCCC2)c(C)o1 | · | 17* | -5 | -2 | -3
CCN1C(=O)[C@H]2[C@@H](c3ccc(-c4cccc(Cl)c4)c(OC)c3)N[C@@](CC(C)C)(C(=O)OC)[C@H]2C1=O | -27 | 25* | 2 | -8 | 1
Cc1sc2nc(SCC(=O)Nc3c(C)n(C)n(-c4ccccc4)c3=O)n(C)c(=O)c2c1C | -9 | · | · | 0 | ·
COc1ccc(CN(C)CCCn2cnc3c(OCc4ccccc4)ncnc32)cc1 | -8 | -1 | -2 | 7 | 5
O=C(NC(=S)Nc1cc(C(F)(F)F)ccc1Cl)c1ccccc1 | -10 | · | · | · | ·
C[C@@H]1CN([C@H](C)CO)C(=O)Cc2cc(NS(=O)(=O)c3ccc(Cl)cc3)ccc2O[C@H]1CN(C)Cc1ccc(Cl)c(Cl)c1 | · | 15 | 3 | · | -4
O=C(C[C@H]1C[C@H]2c3cc(NC(=O)c4ccc5c(c4)OCO5)ccc3O[C@H]2[C@H](CO)O1)NCc1ccc(Oc2ccccc2)cc1 | · | 11 | -2 | -11 | 2
Cn1nc(C(F)(F)F)c(-c2cccc(C(F)(F)F)c2)c1NC(=O)c1cccnc1 | 4 | 6 | 7 | 6 | 1
COC(CNC(=O)c1ccc2c(c1)nc(C)n2-c1ccc(F)c(F)c1)OC | -2 | · | · | -6 | ·
O=C(c1ccc2c(c1)OCO2)N1CC(=O)N2[C@@H](CO)[C@@H](c3ccc(C#CCC4CCCC4)cc3)[C@@H]2C1 | · | 11 | 3 | · | 7
C[C@@H](O)C#Cc1ccc([C@@H]2[C@@H](CO)N3CCCCN(C(=O)c4cccc(F)c4)C[C@@H]23)cc1 | · | 0 | 0 | · | -7
CN(C)S(=O)(=O)c1ccc(C(=O)Nc2nnc(-c3ccco3)o2)cc1 | 6 | 16* | 0 | · | -2
CC(C)NC(=O)C1(C)CCN1C(=O)C/C=C/c1ccccc1 (stereo unspecified) | 8 | · | 2 | 6 | -3

Screens (PubChem BioAssay)
